Compound activity from PubChem.
The list is not random: actives were taken first. Their share in the collection is about 3%.
MEKK2 WT-MEK5 – raises or lowers MEK5 binding to wildtype human MEKK2 PB1 domain | bead flow cytometry, Alexa488-MEK5 binding to MEKK2 WT; actives lie on both sides | Q9Y2U5 | actives 1.1% (n = 290,000) | binding response (% of control), % at 10 µM; in the data active = binding response below about 67% or above about 130%
Apaf-1 inh – human Apaf-1 inhibition. O14727. reconstituted apoptosome caspase-3 activity, DEVD-Rh110 fluorescence. inhibition, % at 20 µM. AID 489030. actives 0.71% (n = 330,000); active = inhibition of at least 40% at 20 µM;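 also: plate controls were DMSO wells for no effect and DEVD-CHO caspase inhibitor wells for full effect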
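System – cell-free apoptosome with Apaf-1, procaspase-3 and caspase-9 · Buffer or medium – pH 7.5 Hepes buffer with CHAPS, BSA, DTT · Also added – cytochrome c with DEVD-Rh110 · Times – 30 min compound preincubation, 50 min activation, room temperature · Technique – Rh110 fluorescence intensity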
MEKK2 mut-MEK5 – signal of MEK5 binding to mutant human MEKK2 PB1 domain | AID 1530 | bead flow cytometry, Alexa488-MEK5 binding to MEKK2 mutant | actives 0.35% (n = 290,000) | percent response, % at 10 µM; in the data active = percent response above about 24%, passing the limit was not always enough
UBC13 polyUb – inhibitors of human UBC13 polyubiquitin chain formation; P61088; TR-FRET; inhibition, % at 20 µM; actives 0.47% (n = 330,000); in the data active = inhibition above about 45%, passing the limit was not always enough
MEKK3 PB1 HTS – modulators (inhibitors or enhancers) of MEK5 binding to human MEKK3 PB1 domain | bead-based flow cytometry, Alexa488-MEK5 binding to MEKK3; actives lie on both sides; 0 = blocked by unlabeled MEK5, 100 = vehicle | Q99759 | actives 1.4% (n = 290,000) | binding response (% of control), % at 10 µM | AID 1529;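 active = binding response more than 3 SD above or below the average of its plate-row segment, actives on both sides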;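 also: Alexa488 bead fluorescence after subtracting the streptavidin-only scavenger bead signal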
UCH37 inh – inhibitors of human deubiquitinating enzyme UCH37. Q9Y5K5. inhibition, % (no concentration beside the values). actives 0.33% (n = 330,000). AID 588478. purified proteasome/UCH37, Ub-AMC cleavage fluorescence;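 active = mean inhibition over replicate wells above about 20%, limit read from the data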;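 also: 0% = compound-free wells with enzyme and 100% = wells lacking proteasome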
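Schedule: 30 min plus 25 min, room temperature / Material: human UCH37 within purified proteasomes / Technique: AMC fluorescence intensity at 355/460 nm / Buffer or medium: pH 7.4 Tris-HCl (50 mM) with ovalbumin, ATP-MgCl2, DTT / Controls: wells without proteasome as full block, compound-free enzyme plus substrate as uninhibited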
MEKK2wt confirm – raises or lowers MEK5 binding to wildtype human MEKK2, retest; shares compounds with MEKK3 PB1 HTS; bead flow cytometry, Alexa488-MEK5 binding to MEKK2 WT; actives lie on both sides; binding response (% of control), % at 10 µM; actives 2.4% (n = 5,900); AID 1892; in the data active = binding response below about 16% or above about 210%; inactive = in between
MEKK2mut-MEK5 – signal of MEK5 binding to mutant human MEKK2, retest. shares compounds with MEKK3 PB1 HTS. bead flow cytometry, Alexa488-MEK5 binding to MEKK2 mutant. percent response, % at 10 µM. actives 2% (n = 5,900). AID 1893; in the data active = percent response mostly above about 71%, no sharp cut-off; inactive = mostly below about 38%;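 also: higher means compound restores mutant binding toward wildtype level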
MEKK3 confirm – confirmation of inhibitors of MEK5 binding to human MEKK3. shares compounds with MEKK3 PB1 HTS. bead flow cytometry, Alexa488-MEK5 binding to MEKK3; active compounds read low. binding response (% of control), % at 10 µM. actives 1.8% (n = 5,900). AID 1894;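 active = binding response below 72% of control, or above a set upper limit, though filed actives all read lower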;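 also: 100% = DMSO only wells and 0% = binding blocked by excess unlabeled MEK5; lower values mean stronger disruption of MEK5 binding to MEKK3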
* = called active by the depositor; i = inactive; / = no result given; [ ] = another dose, or the depositor's remark.

SMILES | MEKK2 WT-MEK5 | Apaf-1 inh | MEKK2 mut-MEK5 | UBC13 polyUb | MEKK3 PB1 HTS | UCH37 inh | MEKK2wt confirm | MEKK2mut-MEK5 | MEKK3 confirm
Cc1ccc(Cn2ccc(-c3cnc(-c4ccccc4)s3)n2)cc1 | 107 | 19 | 2 | 10 | 103 | -177 | / | / | /
Cn1c(Cn2c(C(F)(F)F)nc3ccccc32)nc2ccccc21 | 110 | 3 | 24* | 6 | 109 | 4 | 102 | 5 | 103
Clc1ccc(CO/N=C2\CCCc3nonc32)cc1 | 109 | 7 | 1 | -3 | 145* | / | 101 | -6 | 105
CNC(=S)N/N=C1\C(=O)c2cccc3cccc1c23 | 99 | 0 | -3 | 2 | 95 | 3 | / | / | /
COc1cc(C2Nc3cccc4cccc(c34)N2)ccc1O | 98 | 30 | -2 | -30 | 97 | -67 | / | / | /
CCN(CC)S(=O)(=O)c1ccc(NC(=O)Nc2cccc(C(F)(F)F)c2)cc1 | 144* | -10 | 26 | -4 | 108 | 0 | 168 | 30 | 102
NC(=O)C(=O)NCCCN1CCOCC1 | 89 | -9 | -13 | -4 | 93 | 4 | / | / | /
CC(C)OC(=O)C(C)Oc1ccc(C(=O)NCCc2ccccc2)cc1 (centres undefined) | 110 | 7 | 4 | 1 | 123* | 2 | 104 | 6 | 100
COc1ccc(Cl)cc1C(=O)NCCCN1CCOCC1 | 105 | 0 | 8 | -4 | 99 | 3 | / | / | /
Cc1ccc(NC(=O)CCCCCNS(=O)(=O)c2ccc(C)cc2)cc1 | 104 | 10 | 0 | 2 | 102 | 3 | / | / | /
Cc1cc(N2CCN(C)CC2)nc2ccc(NC(=S)NCc3cccs3)cc12 | 141* | -2 | 21 | 28 | 110 | -4 | 124 | 15 | 104
O=C1c2ccccc2C(=O)N1CCCCSc1nc2ccccc2c(=O)n1CCCN1CCOCC1 | 135 | 16 | 6 | 14 | 143* | 3 | 107 | -1 | 102
CS(=O)(=O)Nc1nc2ccccc2[nH]1 | 107 | -2 | -10 | -6 | 101 | 1 | / | / | /
COCc1cc(C)nc(OCC(=O)N/N=C/c2ccc(OC)c(O)c2)c1C#N | 97 | 4 | -2 | -11 | 100 | / | / | / | /
O=C(CNc1ccccc1)N/N=C/c1ccc2c(c1)OCO2 | 104 | -7 | -1 | -20 | 135* | / | 105 | 5 | 103
N#Cc1ccc(NC(=S)NC(=O)C2CCCCC2)cc1 | / | 8 | / | 0 | / | 1 | / | / | /
CN1CCN(c2ccc(-c3cccc(NC(=O)COc4ccc(Cl)cc4)c3)nn2)CC1 | / | 36 | / | 10 | / | 9 | / | / | /
Cc1ccc(C(=O)Nc2cccc(O)c2)cc1S(=O)(=O)N1CCCCCC1 | 98 | 13 | 4 | 2 | 99 | 8 | / | / | /
O=C(Cn1c2ccccc2c(=O)c2ccccc21)Nc1cccc(F)c1 | 109 | -2 | 0 | 4 | 121 | -91 | / | / | /
O=C(NNC(=O)C1CC(c2cccnc2)=NO1)Nc1ccccc1F (centres undefined) | 31* | -5 | 95* | -6 | 105 | -2 | 98 | -1 | 97
O=C(Nc1ccc(CN2CCCCC2)cc1)Nc1ccc(Br)cc1Cl | 165* | 16 | 11 | 24 | 113 | 2 | 144 | 20 | 104
O=C(CCc1[nH]c2ccccc2c1Sc1ccccc1)NCCO | 98 | -4 | 3 | 5 | 67*[inhibitor] | 2 | 99 | -3 | 104
Cc1ccc(NC(=O)COc2ccccc2CNC(C)(C)CC(C)(C)C)cc1 | 141* | -20 | 16 | 26 | 105 | 1 | 137 | 17 | 105
COc1cc(OC)cc(OC(=O)c2ccc3c(=O)n4c(nc3c2)CCC4)c1 | / | -6 | / | -12 | / | 1 | / | / | /
O=C(CCCN1C(=O)c2cccc3cccc(c23)C1=O)NCc1cccnc1 | 88 | -16 | -9 | 2 | 102 | -99 | / | / | /
SMILES | MEKK2 WT-MEK5 | Apaf-1 inh | MEKK2 mut-MEK5 | UBC13 polyUb | MEKK3 PB1 HTS | UCH37 inh | MEKK2wt confirm | MEKK2mut-MEK5 | MEKK3 confirm
COc1cc(/C=C/C(=O)OCC(=O)Nc2cc(S(=O)(=O)N3CCCCC3)ccc2C)ccc1O | 99 | -16 | -1 | -32 | 100 | -9 | / | / | /
CC(C)OP(=O)(OC(C)C)C(O)c1ccc2c(c1)OCO2 (centres undefined) | 106 | -7 | -1 | -5 | 99 | 0 | / | / | /
COc1cccc(CCNC(=O)C2CCCN(c3ncnc4c3nc3n4CCCCC3)C2)c1OC (centres undefined) | 102 | 3 | -1 | 8 | 100 | 3 | / | / | /
CC1CCN(S(=O)(=O)c2ccc(NC(=O)Cc3ccccc3)cc2)CC1 | -5.0*[inhibitor] | 11 | -40 | 6 | 0.0*[inhibitor] | 6 | 100 | -4 | 99
COC(=O)c1cc(NC(=O)c2cc(C(C)(C)C)nn2Cc2ccc(F)cc2)ccc1N1CCOCC1 | 130 | 17 | 32 | 14 | 133* | -8 | 103 | -2 | 103
COc1ccc(N(C)S(=O)(=O)c2cccc(C(=O)OC(C)C(=O)NC3CCCCC3C)c2)cc1 (centres undefined) | / | 15 | / | 8 | / | 6 | / | / | /
O=C(NC(N1CCOCC1)C(Cl)(Cl)Cl)c1ccccc1Cl (centres undefined) | 55*[inhibitor] | -7 | -6 | 3 | 84 | 6 | 106 | 8 | 107
CCn1c(=O)c([N+](=O)[O-])c(NCCc2ccccc2)c2ccccc21 | 117 | 4 | 6 | 4 | 111 | 5 | / | / | /
COc1ccc(NS(=O)(=O)c2ccc(NC(=S)NC(=O)c3cccnc3)cc2)nn1 | 95 | 7 | -3 | -5 | 97 | 5 | / | / | /
COc1ccc(CNC(=S)Nc2cccc(C)c2C)cc1 | 82 | 15 | -11 | 1 | 78*[inhibitor] | -1 | 98 | -1 | 101
CC1=C(C(=O)Nc2ccccc2)C(c2ccc(Cl)cc2)n2c(s/c(=C/c3cccc(OCC(=O)O)c3)c2=O)=N1 (centres undefined) | 40*[inhibitor] | 13 | -28 | -25 | 89 | / | 99 | -6 | 99
COc1ccc(C(=O)NNC(=O)c2ccc(C(C)(C)C)cc2)cc1 | 2.0*[inhibitor] | 1 | -46 | 7 | 1.0*[inhibitor] | 1 | 102 | -1 | 101
